# Source: PubChem (Johns Hopkins Ion Channel Center)
# An excerpt weighted towards active compounds, which were near 2.3% of everything screened.
# TRPC4 potent: allosteric potentiators of mouse TRPC4 channel; actives 0.42% (n = 310,000); B-score at 10 µM; Q9QUQ5; AID 2227; HEK293 TRPC4beta/mu-opioid, DAMGO EC20, Fluo-4 Ca2+ flux; hits give high values;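 active = B-score of calcium response area above 5 SD of library B-scores, with initial fluorescence ratio within 5 SD of library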;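 note: B-score of integrated fluorescence ratio over time as area under calcium response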
# TRPC4 block: inhibitors of mouse TRPC4 channel; HEK293 TRPC4beta/mu-opioid, DAMGO-evoked Fluo4 calcium flux; hits give low values; actives 0.39% (n = 300,000); Q9QUQ5; B-score at 10 µM;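 active = B-score over 3 SD under the library average, no early fluorescence shift, positive overall ratio signal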
#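 Material: HEK293 cells with stable TRPC4beta plus mu-opioid receptor expression / Probe or stimulus: DAMGO in two steps, submaximal then maximal / Compound: single concentration per test compound / Technique: kinetic Fluo4 fluorescence imaging of calcium influx / Read-out: per-well B score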
# TRPC4 act: TRPC4 (mouse) channel activation | Q9QUQ5 | HEK293 TRPC4beta/mu-opioid, Fluo4 calcium fluorescence; hits give high values | B-score at 10 µM | actives 0.49% (n = 310,000);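 active = B-score above 5 SD of library B-scores, and initial fluorescence ratio not above library mean plus 5 SD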;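 note: positive B-score marks a calcium rise read as TRPC4 activation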
#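 Assay system – TRPC4beta and mu-opioid receptor HEK293 stable cells · Measured by – Fluo4 fluorescence, kinetic · Schedule – dye loading 45 min room temperature, 110 s kinetic read · Read-out – B-scored integrated calcium fluorescence ratio · Controls – buffer and maximal DAMGO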
# TRPC6 act: activates the mouse TRPC6 cation channel; Q61143; HEK293-TRPC6 membrane potential dye fluorescence; hits give high values; B-score at 10 µM; actives 0.13% (n = 310,000); AID 2550;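 active = B-score of the integrated fluorescence ratio above library mean plus 3 SD, and starting fluorescence ratio within library mean plus 5 SD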;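 note: higher score means more depolarization so channel activation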
# TRPC6 inhibitor: blocks the mouse TRPC6 cation channel. AID 2553. HEK293-TRPC6, membrane potential dye, ACh-evoked depolarization; hits give low values. actives 1.1% (n = 310,000). B-score at 10 µM;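 active = B-score under library mean minus 3 SD, initial fluorescence not abnormally high, positive integrated signal ratio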;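 note: B-score derived from integrated fluorescence ratio over the kinetic read; more negative B-score means stronger inhibition of depolarization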
# TRPC4 sel inh 2: second selectivity test of TRPC6 inhibitors: effect on mouse TRPC4 | shares compounds with TRPC6 inhibitor | HEK293 TRPC4/MOR, membrane potential dye fluorescence; channel activated by saturating DAMGO dose | inhibition, % at 10 µM | actives 42% (n = 920) | AID 2776;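 active = compounds whose fluorescence signal differed from control wells by over 3 SD, either direction, in both duplicate plates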
# TRPC4 spec: mouse TRPC4 off-target activity of TRPC6 inhibitors. activity change, negative = inhibition, % at 10 µM. HEK293 TRPC4/mu-opioid, membrane potential fluorescence. shares compounds with TRPC6 inhibitor. actives 61% (n = 920). AID 2777;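 active = rise or fall in signal beyond 3 SD of buffer-only wells in both replicate plates, either sign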;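 note: integrated kinetic ratio of fluorescence range over baseline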
# HEK293 MPD ctr 2-1: second counter-screen for TRPC6 inhibitors: parental HEK293 cells | parental HEK293 membrane potential dye fluorescence; maximal acetylcholine challenge after compound addition | actives 31% (n = 920) | signal change vs control, % at 10 µM | shares compounds with TRPC6 inhibitor;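 active = membrane potential signal moving either way by over 3 SD of the maximum-effect control, in both duplicate plates, meaning non-specific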
# HEK293 MPD ctr-1: counter-screen for TRPC6 inhibitors: effect in parental HEK293 cells. shares compounds with TRPC6 inhibitor. membrane potential signal change, % at 10 µM. parental HEK293 membrane potential dye fluorescence. actives 60% (n = 920);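 active = membrane potential signal shifting up or down by more than 3 SD of buffer-only wells, on both duplicate plates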
# HEK293 MPD ctr-2: counter-screen for TRPC6 modulators: effect in parental HEK293 cells. membrane potential dye fluorescence. membrane potential signal change, % at 10 µM. shares compounds with TRPC6 inhibitor. actives 51% (n = 2,400);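 active = membrane potential signal moves up or down beyond 5 SD from buffer-only wells, on both duplicate plates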
# HEK293 MPD ctr 2-2: second counter-screen for TRPC6 modulators: effect in parental HEK293 cells | shares compounds with TRPC6 inhibitor | membrane potential dye fluorescence; after compound, maximal acetylcholine stimulation | inhibition, % at 10 µM | actives 14% (n = 2,400) | AID 488926;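 active = membrane potential signal drops by more than 5 SD from the mean control signal, in both duplicate plates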;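 note: plate controls were acetylcholine ECmax control wells for no effect and buffer only wells for full effect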
# TRPC4 ctr mod: tests whether TRPC6 modulators also affect mouse TRPC4; shares compounds with TRPC6 inhibitor; HEK293 TRPC4/mu-opioid, membrane potential fluorescence; percent change from control (negative = decrease, positive = increase), % at 10 µM; actives 69% (n = 2,400); AID 488927;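 active = membrane potential signal moved up or down beyond 5 SD of buffer control wells, in both duplicate plates, actives on both sides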;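 note: plate controls were assay buffer wells for no effect and DAMGO maximal-effect wells for full effect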
# TRPC4/MOR inh 2: mouse TRPC4 off-target activity of TRPC6 modulators, second screen | shares compounds with TRPC6 inhibitor | inhibition, % at 10 µM | actives 55% (n = 2,400) | AID 488928 | HEK293 TRPC4/mu-opioid, membrane potential dye fluorescence; stimulated with maximal-effect DAMGO;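 active = drop in membrane potential signal beyond 5 SD of the control wells in both duplicate plates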;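 note: TRPC4 counter screen for TRPC6 hits run under conditions tuned for TRPC6 not TRPC4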
# TRPC6 inh conf: mouse TRPC6 inhibitor confirmation. shares compounds with TRPC6 inhibitor. HEK293-TRPC6, membrane potential dye, ACh-evoked depolarization. inhibition, % at 10 µM. actives 43% (n = 3,300). AID 488960;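 active = fluorescence ratio falls more than 5 SD below the full-stimulation control mean, in both duplicate runs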;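 note: integrated fluorescence ratio of peak minus minimum over baseline after agonist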
# TRPC6 act confirm: confirmation of mouse TRPC6 activators; shares compounds with TRPC6 inhibitor; HEK293-TRPC6 membrane potential dye fluorescence, FDSS; activation, % at 10 µM; actives 11% (n = 2,800);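 active = ratio signal rise beyond 5 SD above unstimulated control wells' mean, seen in both duplicate runs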;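 note: plate controls were buffer EC0 wells for no effect and acetylcholine ECmax response for full effect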
# Starred values were filed as active, the others as inactive; i = inactive; x = no result shown.
SMILES,TRPC4 potent,TRPC4 block,TRPC4 act,TRPC6 act,TRPC6 inhibitor,HEK293 MPD ctr-2,HEK293 MPD ctr 2-2,TRPC4 ctr mod,TRPC4/MOR inh 2,TRPC6 inh conf,TRPC6 act confirm,others
O=C(NCc1ccc2c(c1)OCO2)C1CC(=O)N(CCc2ccc(F)cc2)C1 (stereo not drawn),i,i,i,i,i,x,x,x,x,x,x,
CC(=O)NS(=O)(=O)c1ccc(NC(=O)c2cc3c(=O)n4ccccc4nc3s2)cc1,i,i,i,i,-7.9*,x,x,x,x,i,i,TRPC4 sel inh 2=74%*;TRPC4 spec=-35%*;HEK293 MPD ctr 2-1=30%*;HEK293 MPD ctr-1=-653%*
CCOC(=O)N1CCC(Nc2ccc3nnc(-c4ccccc4)n3n2)CC1,i,i,i,i,-5.5*,i,i,i,i,68%*,x,
O=Nc1c(O)n(Cc2ccccc2)c2ccccc12,i,i,i,i,i,x,x,x,x,x,x,
NC(=S)N/N=C/c1ccc(-c2cc(Cl)c(Cl)cc2Cl)o1,i,i,i,i,i,x,x,x,x,x,x,
Brc1cccc(-c2cnc3n2CCCCC3)c1,i,i,i,i,-5.4*,136%*,i,24%*,48%*,54%*,x,
Cc1ccc(C(=O)Nc2ccc(N3CCCC3)cc2)cc1,i,i,i,i,i,x,x,x,x,x,x,
Cc1ccccc1OCC(=O)NCCS(=O)(=O)N1CCN(c2ccc(F)cc2)CC1,i,i,i,i,-10*,x,x,x,x,95%*,x,TRPC4 sel inh 2=i;TRPC4 spec=i;HEK293 MPD ctr 2-1=i;HEK293 MPD ctr-1=i
CC1(C)CC(N=C2C([N+](=O)[O-])=CC=C3C2=NC2(CCCCC2)N3O)CC(C)(C)N1,i,i,i,i,-5.2*,-130%*,i,-26%*,30%*,i,i,
CN1CCN(c2ccc(Cl)cc2NC(=O)c2cccc(S(=O)(=O)N(C)C)c2)CC1,i,i,i,i,-5.3*,i,i,i,34%*,i,i,
COc1ccc(NC(=O)CCNS(=O)(=O)c2cccc3nonc23)c(OC)c1,i,i,i,i,i,x,x,x,x,x,x,
Cc1ccc(N2CCN(C(=O)c3ccccc3F)CC2)c(C)c1,i,-7*,i,i,i,x,x,x,x,x,x,
Nc1ccnc(=O)[nH]1,i,i,i,i,i,x,x,x,x,x,x,
CCOC(=O)C1(C)/C(=N/Nc2ccccc2OC)C(=O)C(=O)N1c1ccccc1 (stereo not drawn),i,i,i,i,-8.1*,-226%*,i,-40%*,68%*,44%*,i,
COc1cc(OC)cc(C(=O)N2CCC(n3c(C)nc4cc(F)ccc43)CC2)c1,i,i,i,20*,i,i,i,i,i,x,163%*,
CCCCCCC(=O)Nc1c2c(nc3ccccc13)N(C)CC2,i,i,i,i,i,x,x,x,x,x,x,
CCOC(=O)c1c(-c2ccccc2)csc1NC(=O)/C(C#N)=C/c1ccc(O)c(OC)c1,i,i,i,35*,i,438%*,i,92%*,i,i,129%*,
O=C1C(=O)c2c(C(=O)c3ccccc3)coc2-c2ccccc21,i,i,i,i,-6.2*,-80%*,i,-18%*,72%*,60%*,i,
OCCCNc1ncnc2sc3c(c12)CCN(Cc1ccccc1)C3,i,i,i,i,-6*,-137%*,i,-38%*,i,i,i,
O=C(Nc1ccccc1Oc1cccnc1)C1CCCN(Cc2ccc(F)cc2)C1 (stereo not drawn),i,-6*,i,i,-6.4*,176%*,i,31%*,46%*,i,x,
NC1C2CN(c3nc4c(cc3F)c(=O)c(C(=O)O)cn4-c3ccc(F)cc3F)CC12 (stereo not drawn),i,i,i,i,-5.6*,-274%*,i,-46%*,i,i,i,
Cc1cccnc1NC(=O)c1c(O)c2ccccc2n(C)c1=O,i,i,i,i,-6.9*,x,x,x,x,i,i,TRPC4 sel inh 2=i;TRPC4 spec=-13%*;HEK293 MPD ctr 2-1=i;HEK293 MPD ctr-1=-144%*
CCn1c2ccccc2c2nnc(SCCN3CCCCC3)nc21,i,i,i,i,i,x,x,x,x,x,x,
NC1=NC(=Nc2ccc(Cl)cc2)c2ccccc21,i,i,i,i,i,x,x,x,x,x,x,
OCCNc1nc(Nc2ccc(Br)cc2)nc2ccccc12,i,i,i,i,-7*,x,x,x,x,i,i,TRPC4 sel inh 2=46%*;TRPC4 spec=-20%*;HEK293 MPD ctr 2-1=i;HEK293 MPD ctr-1=-181%*
Cc1ccc(Cc2c(C)nc3nc(SCC(=O)NCCCN4CCCCC4)nn3c2C)cc1,i,i,i,i,i,x,x,x,x,x,x,
Cc1[nH]n(-c2ccc(Br)cc2)c(=O)c1C=Nc1ccc(S(=O)(=O)Nc2nccs2)cc1,i,i,i,i,-5.8*,i,i,-39%*,40%*,i,i,
